Laboratory results reported in ChEMBL document CHEMBL5344415, “Synthesis and Characterization of Phenylalanine Amides Active against Mycobacterium abscessus and Other Mycobacteria” (J Med Chem, 2023).
Values after ≈ are worked out from the molar mass of the structure shown.

How the values were obtained:
[1] = system: Mycolicibacterium smegmatis; assay: Antibacterial activity against Mycobacterium smegmatis mc2 155 expressing tomato RFP assessed as bacterial growth inhibition incubated for 3 days in 7H9 medium by RFP fluorescence based broth microdilution method; assay type: functional; conditions: mc2 155, 72 h, time 3 day
Method in brief: (§1)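 Broth microdilution in 7H9 with 10 % ADS and 0.05 % Tween 80. Twofold nine-point dilution series. Inoculum 5 x 10⁵ cells/mL taken from a mid-log preculture. Incubation at 37 °C, 3 days for M. smegmatis and M. abscessus, 5 days for M. intracellulare. Read-out by RFP fluorescence (ex 544/em 590 nm). Controls were 1 % DMSO and 100 μM amikacin. MIC₉₀ from duplicates, averaged.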

[2] = system: MCF7; assay: Cytotoxicity against human MCF7 cells assessed as reduction in cell viability incubated for 72 hrs by SRB assay; assay type: toxicity, cell-based
[3] = system: Mycobacteroides abscessus; assay: Antibacterial activity against Mycobacterium abscessus ATCC 19977 expressing tomato RFP infected in human THP-1 cells assessed as bacterial growth inhibition incubated for 4 days in RPMI medium by RFP fluorescence based assay; assay type: functional; conditions: ATCC 19977, 96 h, time 4 day
Method in brief: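 RFP M. abscessus washed, moved into RPMI, filtered through 5 µm and opsonised with 10 % human serum for 30 min. THP-1 cells infected at MOI 5:1 with PMA 40 ng/mL for 4 h at 37 °C, then washed. Infected cells (1x10⁵/well) given a ten-point twofold series. Incubated 4 days at 37 °C, 5 % CO₂. Cells PFA-fixed and DAPI-stained. RFP quantified by imaging. Controls were DMSO and 1.5 µM bedaquiline. Duplicate.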

[4] = Kinetic solubility of compound in PBS at 0.78 to 500 uM measured immediately by nephelometric method; assay type: physicochemical; conditions: buffer, dose 0.78-500 µM
Method in brief: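 DMSO stocks prediluted in DMSO, then diluted 1:50 into PBS (2 % DMSO final) and read immediately by nephelometry at 0.78–500 μM; blank-corrected data fitted by segmental regression; quadruplicates from one stock.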

[5] = system: Mycobacterium tuberculosis; assay: Antibacterial activity against Mycobacterium tuberculosis H37Rv ATCC 27294 assessed as bacterial growth inhibition incubated for 7 days in 7H9 medium by optical density based microplate reader analysis; assay type: functional; conditions: H37Rv ATCC 27294, 168 h, time 7 day
Method in brief: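 Compounds serially diluted in flat-bottom 96-well plates. Mid-log culture mixed in to a final OD₆₀₀ of 0.05. Sealed plates incubated in humidified boxes at 37 °C for 7 days with shaking at 80 rpm. Turbidity read at 600 nm. MIC₉₀ taken from dose–response curves. Two biological replicates, averaged.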

[6] = system: Mycobacteroides abscessus; assay: Antibacterial activity against Mycobacterium abscessus ATCC 19977 expressing tomato RFP assessed as bacterial growth inhibition incubated for 3 days in MHII medium by RFP fluorescence based broth microdilution method; assay type: functional; conditions: ATCC 19977, 72 h, time 3 day
Method in brief: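 Broth microdilution in MHII broth with 0.05 % Tween 80, against the RFP-expressing strain. Twofold nine-point dilution series. Inoculum 5 x 10⁵ cells/mL from a mid-log preculture. Incubated 3 days at 37 °C. Read-out by RFP fluorescence (ex 544/em 590 nm). Controls were 1 % DMSO and 100 μM amikacin. MIC₉₀ from duplicates, averaged.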

[7] = Cytotoxicity against mouse NIH3T3 cells assessed as reduction in cell viability incubated for 72 hrs by SRB assay; assay type: toxicity, cell-based; conditions: mouse, NIH3T3 cells
[8] = system: A-375; assay: Cytotoxicity against human A-375 cells assessed as reduction in cell viability incubated for 72 hrs by SRB assay; assay type: toxicity, cell-based
[9] = system: A2780; assay: Cytotoxicity against human A2780 cells assessed as reduction in cell viability incubated for 72 hrs by SRB assay; assay type: toxicity, cell-based
[10] = system: Mycobacteroides abscessus; assay: Antibacterial activity against Mycobacterium abscessus Bamboo harboring inactive clarithromycin-sensitive erm41 C28 sequevar assessed as bacterial growth inhibition incubated for 3 days in 7H9 medium by optical density based method; assay type: functional; conditions: 72 h, time 3 day
[11] = system: Mycobacteroides abscessus; assay: Antibacterial activity against Mycobacterium abscessus ATCC 19977 expressing tomato RFP assessed as bacterial growth inhibition incubated for 3 days in 7H9 medium by RFP fluorescence based broth microdilution method; assay type: functional; conditions: ATCC 19977, 72 h, time 3 day; method in brief: as §1
[12] = system: HeLa; assay: Cytotoxicity against human HeLa cells assessed as reduction in cell viability incubated for 72 hrs by SRB assay; assay type: toxicity, cell-based
[13] = system: HT-29; assay: Cytotoxicity against human HT-29 cells assessed as reduction in cell viability incubated for 72 hrs by SRB assay; assay type: toxicity, cell-based
[14] = system: HEK293; assay: Cytotoxicity against HEK293 cells assessed as reduction in cell viability incubated for 72 hrs by SRB assay; assay type: toxicity, cell-based, Homo sapiens
[15] = system: Mycobacterium intracellulare; assay: Antibacterial activity against Mycobacterium intracellulare ATCC 35761 expressing tomato RFP assessed as bacterial growth inhibition incubated for 5 days in 7H9 medium by RFP fluorescence based broth microdilution method; assay type: functional; conditions: ATCC 35761, 120 h, time 5 day; method in brief: as §1
[16] = system: Mycobacteroides abscessus; assay: Antibacterial activity against MMV688845-resistant Mycobacterium abscessus Bamboo 845R-2.1 harboring rpoB/beta subunit P473L mutation assessed as bacterial growth inhibition incubated for 3 days by optical density based analysis; assay type: functional; conditions: Bamboo 845R-2.1, 72 h, time 3 day
Method in brief: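 Tenfold-point twofold dilution series in 7H9, final DMSO 1 %. Final ranges typically 50–0.098 or 6.25–0.012 μM. Mid-log culture added to an initial OD₆₀₀ of 0.05 (5*10⁶ CFU/mL). Incubated 3 days at 37 °C with shaking at 110 rpm. Growth taken as OD₆₀₀ on day 3 minus day 0, as % of drug-free wells. MIC₉₀ read visually from the curves. Clarithromycin as control. Two biological replicates, averaged.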

| SMILES | MIC90 [1] | EC50 [2] | MIC50 [3] | MIC90 [3] | Kinetic_solubility [4] | MIC90 [5] | MIC90 [6] | EC50 at 72 h [7] | EC50 [8] | EC50 [9] | MIC50 [10] | MIC90 [10] | MIC90 [11] | EC50 [12] | EC50 [13] | EC50 [14] | MIC90 [15] | MIC90 [16] |
| --- | --- | --- | --- | --- | --- | --- | --- | --- | --- | --- | --- | --- | --- | --- | --- | --- | --- | --- |
| O=C(N[C@H](Cc1ccc(O)cc1)C(=O)Nc1cc(F)ccc1N1CCS(=O)(=O)CC1)c1ccccc1F | 6.25 µM (≈ 3.31 µg/mL) | > 30 µM | 3.13 µM (≈ 1.66 µg/mL) | 25 µM (≈ 13.2 µg/mL) | 158 µM | 0.78 µM (≈ 0.413 µg/mL) | 6.25 µM (≈ 3.31 µg/mL) | > 30 µM | > 30 µM | > 30 µM | 1.1 µM (≈ 0.583 µg/mL) | 13 µM (≈ 6.88 µg/mL) | 6.25 µM (≈ 3.31 µg/mL) | > 30 µM | > 30 µM | > 30 µM | 0.2 µM (≈ 0.106 µg/mL) | – |
| O=C(N[C@H](Cc1cccs1)C(=O)Nc1ccccc1N1CCOCC1)c1ccccc1F | 1.56 µM (≈ 0.708 µg/mL) | > 30 µM | 6.25 µM (≈ 2.83 µg/mL) | 25 µM (≈ 11.3 µg/mL) | 39 µM | 3.13 µM (≈ 1.42 µg/mL) | 12.5 µM (≈ 5.67 µg/mL) | > 30 µM | > 30 µM | > 30 µM | 2 µM (≈ 0.907 µg/mL) | 7 µM (≈ 3.17 µg/mL) | 6.25 µM (≈ 2.83 µg/mL) | > 30 µM | > 30 µM | – | 0.78 µM (≈ 0.354 µg/mL) | – |
| O=C(N[C@H](Cc1cccs1)C(=O)Nc1ccccc1N1CC[S+]([O-])CC1)c1ccccc1F | 1.56 µM (≈ 0.758 µg/mL) | 28.9 µM | 6.25 µM (≈ 3.04 µg/mL) | 50 µM (≈ 24.3 µg/mL) | 96 µM | 1.56 µM (≈ 0.758 µg/mL) | 12.5 µM (≈ 6.07 µg/mL) | > 30 µM | 29.3 µM | 29 µM | 1.8 µM (≈ 0.874 µg/mL) | 6.5 µM (≈ 3.16 µg/mL) | 6.25 µM (≈ 3.04 µg/mL) | > 30 µM | > 30 µM | – | 0.2 µM (≈ 0.0971 µg/mL) | – |
| CO[C@H]1/C=C/O[C@@]2(C)Oc3c(C)c(O)c4c(c3C2=O)C2=NC3(CCN(CC(C)C)CC3)NC2=C(NC(=O)/C(C)=C\C=C\[C@H](C)[C@H](O)[C@@H](C)[C@@H](O)[C@@H](C)[C@H](OC(C)=O)[C@@H]1C)C4=O [RIFABUTIN] | – | – | – | – | – | – | – | – | – | – | – | 3 µM (≈ 2.54 µg/mL) | – | – | – | – | – | 1.1 µM (≈ 0.932 µg/mL) |
| O=C(N[C@H](Cc1ccsc1)C(=O)Nc1ccccc1N1CCOCC1)c1cccs1 | 1.56 µM (≈ 0.689 µg/mL) | > 30 µM | 12.5 µM (≈ 5.52 µg/mL) | 50 µM (≈ 22.1 µg/mL) | 30 µM | 3.13 µM (≈ 1.38 µg/mL) | 12.5 µM (≈ 5.52 µg/mL) | > 30 µM | > 30 µM | > 30 µM | 2.3 µM (≈ 1.02 µg/mL) | 7 µM (≈ 3.09 µg/mL) | 12.5 µM (≈ 5.52 µg/mL) | > 30 µM | > 30 µM | – | 1.56 µM (≈ 0.689 µg/mL) | – |
| O=C(N[C@H](Cc1ccccc1)C(=O)Nc1ccccc1N1CCSCC1)c1ccccc1F | 3.13 µM (≈ 1.45 µg/mL) | 13.6 µM | 12.5 µM (≈ 5.79 µg/mL) | > 100 µM | 28 µM | 6.25 µM (≈ 2.9 µg/mL) | 50 µM (≈ 23.2 µg/mL) | > 30 µM | 18.6 µM | 14.9 µM | 3 µM (≈ 1.39 µg/mL) | 18 µM (≈ 8.34 µg/mL) | 12.5 µM (≈ 5.79 µg/mL) | > 30 µM | > 30 µM | 6.3 µM | 0.78 µM (≈ 0.362 µg/mL) | – |
| O=C(N[C@H](Cc1ccccc1)C(=O)Nc1cc(F)ccc1N1CC[S+]([O-])CC1)c1ccccc1F | 1.56 µM (≈ 0.776 µg/mL) | > 30 µM | 0.39 µM (≈ 0.194 µg/mL) | 12.5 µM (≈ 6.22 µg/mL) | 184 µM | 0.78 µM (≈ 0.388 µg/mL) | 3.13 µM (≈ 1.56 µg/mL) | > 30 µM | > 30 µM | > 30 µM | 0.52 µM (≈ 0.259 µg/mL) | 2 µM (≈ 0.995 µg/mL) | 3.31 µM (≈ 1.65 µg/mL) | > 30 µM | > 30 µM | – | 0.2 µM (≈ 0.0995 µg/mL) | – |
